Drawing on ChEMBL document CHEMBL2407002, “Simplification of antitumoral phenanthroindolizidine alkaloids: short synthesis of cytotoxic indolizidinone and pyrrolidine analogs” (2013), this text covers Activity for 23 compounds.

Test [1] concerns SH-SY5Y. Nature of the test: Cytotoxicity against human SH-SY5Y cells assessed as cell viability at 30 uM after 48 hrs by trypan blue staining-based assay. It is filed as functional. In short, it runs like this:
(§1)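 Indolizidinone series: MCF-7 grown in DMEM phenol red and SHSY-5Y in DMEM/F12 Ham's, each with 10% FBS, at 37 °C under 5% CO2 to 80% confluence. About 10 × 10⁶ cells were seeded, grown 24 h, then exposed 24 or 48 h to vehicle (0.05% DMSO) or increasing compound concentrations in DMSO. Viable cells were counted by trypan blue staining on a Vi-Cell-XR analyzer.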

For test [2], the system named is MCF7. Nature of the test: Cytotoxicity against human MCF7 cells assessed as cell viability at 30 uM after 48 hrs by trypan blue staining-based assay. Format: functional. In short, it runs like this:
as §1

Test [3] concerns MCF7. The test is described as follows: Cytotoxicity against human MCF7 cells assessed as cell mortality at 10 uM after 24 hrs by trypan blue exclusion assay. It is filed as functional, cell-based. Put shortly: (§2)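 Pyrrolidine series: MCF-7 in DMEM and SHSY-5Y in DMEM/F12 with 10% FBS, grown to 70% confluence. Compounds in DMSO (0.05%) were added at 10 µM for 24 h or 30 µM for 48 h, with DMSO (0.05%) vehicle controls for the same period. Mortality was derived from trypan blue counts. Data are mean ± SEM of 5-6 assays, analysed by one-way ANOVA followed by Student's t test versus vehicle.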

The test system of test [4] is SH-SY5Y. Nature of the test: Cytotoxicity against human SH-SY5Y cells assessed as cell mortality at 10 uM after 24 hrs by trypan blue exclusion assay. It is filed as functional, cell-based. Put shortly: as §2
Test [5] has as its system SH-SY5Y. Nature of the test: Cytotoxicity against human SH-SY5Y cells assessed as cell mortality at 30 uM after 48 hrs by trypan blue exclusion assay. Format: functional, cell-based. Put shortly:
as §2

In test [6] the test system is MCF7. The test is described as follows: Cytotoxicity against human MCF7 cells assessed as cell mortality at 30 uM after 48 hrs by trypan blue exclusion assay relative to control. It is filed as functional. Put shortly: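 MCF-7 cells were cultured in DMEM + 10% FBS to 70% confluence. Compound was dissolved in DMSO (0.05%) and added to the medium for 48 h. Controls received 0.05% DMSO for the same period. Total cells, viable cells and mortality were calculated per compound and dose. Results are given as mean ± SEM of 5–6 assays, analysed by one-way ANOVA then Student's t test.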

Test [7] relates to MCF7. Nature of the test: Cytotoxicity against human MCF7 cells assessed as cytoplasm vacuolization at 30 uM. Conditions: TDE = time-dependent effect. Format: functional, cell-based. Put shortly: (§3)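 Cells were treated at 30 µM (0.05% DMSO vehicle controls) and examined microscopically over time, from 6 h up to 48 h. Changes scored were cell and nuclear volume, nucleolar refringency and cytoplasm vacuolization, compared with vehicle-treated cells.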

The subject of test [8] is SH-SY5Y. The test is described as follows: Cytotoxicity against human SH-SY5Y cells assessed as change in cell morphology at 30 uM after 48 hrs. It is filed as functional, cell-based. Put shortly: as §3
Test [9] deals with MCF7. Nature of the test: Cytotoxicity against human MCF7 cells assessed as increase in cellular volume at 30 uM. Format: functional, cell-based. Conditions: TDE = time-dependent effect. In short, it runs like this:
as §3

Test [10] deals with SH-SY5Y. Nature of the test: Cytotoxicity against human SH-SY5Y cells after 24 to 48 hrs by trypan blue exclusion assay. It is filed as functional, cell-based. Put shortly:
as §1

Test [11] deals with MCF7. Nature of the test: Cytotoxicity against human MCF7 cells after 24 to 48 hrs by trypan blue exclusion assay. It is filed as functional, cell-based. Put shortly:
as §1

In test [12] the test system is MCF7. Nature of the test: Cytotoxicity against human MCF7 cells assessed as increase in nuclear volume at 30 uM. Format: functional, cell-based. Particulars: TDE = time-dependent effect. In short, it runs like this: as §3
For test [13], the system named is MCF7. Nature of the test: Cytotoxicity against human MCF7 cells assessed as nucleolar refringency at 30 uM. It is filed as functional, cell-based. Conditions: TDE = time-dependent effect. Put shortly: as §3
The test system of test [14] is MCF7. Nature of the test: Cytotoxicity against human MCF7 cells assessed as change in cell morphology at 30 uM after 48 hrs. Format: functional, cell-based. In short, it runs like this:
as §3

The nature of test [15]: Cytotoxicity against human SH-SY5Y cells assessed as cell death at 30 uM after 48 hrs by trypan blue staining-based assay relative to control. Format: functional. In short, it runs like this: (§4)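 Cells grown at 37 °C, 5% CO2 to 80% confluence: MCF-7 in phenol red DMEM + 10% FBS, SH-SY5Y in DMEM/F12 Ham's + 10% FBS. About 10 × 10⁶ cells were seeded and grown 24 h, then exposed 48 h to compound in […] or to vehicle (0.05% DMSO). Viable cells were counted by trypan blue staining on an automated analyzer. Compared with vehicle.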

The subject of test [16] is MCF7. Nature of the test: Cytotoxicity against human MCF7 cells assessed as cell death at 30 uM after 48 hrs by trypan blue staining-based assay relative to control. It is filed as functional. Put shortly: as §4

The source made the active and inactive calls. No cut-off for these calls is given here.

Turning to `O=C1C(c2ccccc2)=C(c2ccc(Br)cc2)C[C@@H]2C[C@@H](O)CN12`, the outcome in test [1] and in test [2] was Active.

Regarding `Cn1cccc1C(=O)C[C@@H]1C[C@@H](O)CN1C(=O)Cc1ccccc1`, the outcome in [3], in [4], in test [5] and in test [6] was Active.

With `Cn1cccc1C1=C(c2ccccc2)C(=O)N2C[C@H](O)C[C@@H]2C1`, the result in test [1] and in [2] was Active.

In the case of `O=C(CC1C[C@@H](O)CN1C(=O)Cc1ccccc1)c1ccco1` (stereo not given in full), the result in test [3], in test [4], in test [5] and in test [6] was Active.

Turning to `Cn1cccc1C1=C(c2ccccc2)C(=O)N2C[C@H](O)C[C@H]2C1`, the result in [1] and in [2] was Active.

For the compound `O=C(CC1C[C@@H](O)CN1C(=O)Cc1ccccc1)c1ccc(Br)cc1` (stereo not given in full), the outcome in test [3], in [4], in [5] and in test [6] was Active.

Turning to `O=C(C[C@H]1C[C@@H](O)CN1C(=O)Cc1ccccc1)c1ccc(-c2ccccc2)cc1`, the Activity result is “tde” in test [7]; “tde” in test [9]; “Dose-dependent effect” in test [10]; “Dose-dependent effect” in [11]; “tde” in test [12]; “tde” in test [13]. Further, in test [6], the Activity entry is reported as “>=80%”. Also, the result in test [3] and in test [8] was Active.

Take `O=C(C[C@H]1C[C@@H](O)CN1C(=O)Cc1ccccc1)c1ccco1`: the outcome in test [3], in test [4], in [5] and in [6] was Active.

Take `O=C1C(c2ccccc2)=C(c2ccccc2)C[C@@H]2C[C@@H](O)CN12`: the result in test [2] was Active.

In the case of `O=C(C[C@@H]1C[C@@H](O)CN1C(=O)Cc1ccccc1)c1ccco1`, the Activity entry in [10] and in [11] was “Dose-dependent effect” in each case.

Consider `O=C1C(c2ccccc2)=C(c2ccc3ccccc3c2)C[C@H]2C[C@@H](O)CN12`, for which the outcome in [2] was Active.

Turning to `O=C1C(c2ccccc2)=C(c2ccccc2)C[C@H]2C[C@@H](O)CN12`, the result in [2] was Active.

Turning to `COc1ccc(C(=O)CC2C[C@@H](O)CN2C(=O)Cc2ccccc2)cc1` (stereo not given in full), the outcome in test [3], in test [4], in test [5] and in test [6] was Active.

Regarding `O=C1C(c2ccccc2)=C(c2ccc(Br)cc2)C[C@H]2C[C@@H](O)CN12`, the outcome in [2] was Active.

For `O=C1C(c2ccccc2)=C(c2ccco2)C[C@H]2C[C@@H](O)CN12`, the outcome in [2] was Active.

As for `O=C1C(c2ccccc2)=C(c2ccc(-c3ccccc3)cc2)C[C@H]2C[C@@H](O)CN12`, the outcome in test [8], in [14], in test [1] and in test [2] was Active. Moreover, the Activity in test [15] and in [16] was 80% in each case.

As for `Cn1cccc1C(=O)CC1C[C@@H](O)CN1C(=O)Cc1ccccc1` (stereo not given in full), the outcome in test [3], in test [4], in test [5] and in test [6] was Active.

On to `COc1ccc(C2=C(c3ccccc3)C(=O)N3C[C@H](O)C[C@H]3C2)cc1`, for which the result in test [1] and in [2] was Active.

As to `O=C1C(c2ccccc2)=C(c2ccc(-c3ccccc3)cc2)C[C@@H]2C[C@@H](O)CN12`, the outcome in [1] and in test [2] was Active.

For the compound `COc1ccc(C2=C(c3ccccc3)C(=O)N3C[C@H](O)C[C@@H]3C2)cc1`, the outcome in test [2] was Active.

For `O=C(C[C@@H]1C[C@@H](O)CN1C(=O)Cc1ccccc1)c1ccc(-c2ccccc2)cc1`, the outcome in test [3] was Active. Moreover, the values for the Activity result in test [10], in [11] and in [6] were “Dose-dependent effect”, “Dose-dependent effect” and “>=80%”, respectively.

With `O=C1C(c2ccccc2)=C(c2ccco2)C[C@@H]2C[C@@H](O)CN12`, the result in [1] and in [2] was Active.

As for `O=C1C(c2ccccc2)=C(c2ccc3ccccc3c2)C[C@@H]2C[C@@H](O)CN12`, the result in test [1] and in test [2] was Active.
